From ChEMBL document CHEMBL4257446, “Synthesis and biological evaluation of chalcone-linked pyrazolo[1,5-a]pyrimidines as potential anticancer agents” (Medchemcomm, 2017)
Calls of active or inactive are those of the source. No cut-off for these calls is given here.

Legend:
[1] = system: MDA-MB-231; assay: Antiproliferative activity against human MDA-MB-231 cells after 24 hrs by MTT assay; type: functional, cell-based; conditions: MDA-MB-231, 24 h
In short: (§1)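 Cells exposed to a range of compound concentrations; viability read by MTT assay. IC50 (concentration giving 50% growth inhibition) calculated and reported as mean ± S.D. of three independent experiments, each run in triplicate.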

[2] = system: A549; assay: Antiproliferative activity against human A549 cells after 24 hrs by MTT assay; type: functional, cell-based; conditions: A549, 24 h; in short: as §1
[3] = system: DU-145; assay: Antiproliferative activity against human DU145 cells after 24 hrs by MTT assay; type: functional, cell-based; conditions: DU-145, 24 h; in short: as §1
[4] = system: HEK293; assay: Antiproliferative activity against HEK293 cells after 24 hrs by MTT assay; type: cell-based; conditions: Homo sapiens, HEK293, 24 h
[5] = system: A549; assay: Cell cycle arrest in human A549 cells assessed as accumulation of cells at G2/M phase at 2 uM after 24 hrs by propidium iodide staining-based flow cytometric analysis (reference value: 20.4%); type: functional
[6] = system: HEK293; assay: Cell cycle arrest in HEK293 cells after 24 hrs by propidium iodide staining-based flow cytometric analysis; conditions: human, hek293, 24 h
[7] = system: A549; assay: Decrease in STAT3 protein expression in human A549 cells in STAT3 levels at 2 uM after 24 hrs by Western blot analysis; type: functional, cell-based
In short: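 A549 cells exposed at 2 μM final concentration and collected 24 h later. Total protein lysate extracted and immunoblotted with antibodies against the EGFR/STAT3 pathway proteins. Erlotinib-treated cells were the positive control and untreated cells the negative control.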

[8] = system: A549; assay: Induction of apoptosis in human A549 cells assessed as increase in p53 levels at 2 uM after 24 hrs by Western blot analysis; type: functional, cell-based
In short: (§2)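 A549 cells given 2 μM final concentration for 24 h. Total lysate probed by western blot for apoptosis-related proteins (Bax, p53, p21, caspase-3, Bcl2). Erlotinib served as positive control and untreated cells as negative control.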

[9] = system: A549; assay: Induction of apoptosis in human A549 cells assessed as increase in p21 levels at 2 uM after 24 hrs by Western blot analysis; type: functional, cell-based; in short: as §2
[10] = system: A549; assay: Induction of apoptosis in human A549 cells assessed as increase in Bax levels at 2 uM after 24 hrs by Western blot analysis; type: functional, cell-based; in short: as §2
[11] = system: A549; assay: Induction of apoptosis in human A549 cells assessed as decrease in Bcl2 levels at 2 uM after 24 hrs by Western blot analysis; type: functional, cell-based; in short: as §2
[12] = system: HEK293; assay: Induction of apoptosis in HEK293 cells assessed as effect on p21 levels after 24 hrs by Western blot analysis; type: cell-based; conditions: human, hek293, 24 h
[13] = system: HEK293; assay: Induction of apoptosis in HEK293 cells assessed as effect on p53 levels after 24 hrs by Western blot analysis; type: cell-based; conditions: human, hek293, 24 h
[14] = system: HEK293; assay: Induction of apoptosis in HEK293 cells assessed as effect on Bax levels after 24 hrs by Western blot analysis; type: cell-based; conditions: human, hek293, 24 h
[15] = system: HEK293; assay: Induction of apoptosis in HEK293 cells assessed as effect on Bcl2 levels after 24 hrs by Western blot analysis; type: cell-based; conditions: human, hek293, 24 h
[16] = system: A549; assay: Induction of apoptosis in human A549 cells assessed as decrease in pro-caspase-9 levels at 2 uM after 24 hrs by Western blot analysis; type: functional, cell-based

| Compound | IC50 [1] | IC50 [2] | IC50 [3] | IC50 [4] | other results |
| --- | --- | --- | --- | --- | --- |
| COc1cc(-c2cc(/C=C/C(=O)c3ccc(C)c(C)c3)nc3cc(-c4ccccc4)nn23)cc(OC)c1OC | 13.5 µM | 10.6 µM | 15.4 µM | 72.5 µM |  |
| COc1ccc(-c2cc(/C=C/C(=O)c3ccc(C)cc3)nc3cc(-c4ccccc4)nn23)cc1OC | 19.8 µM | 17.2 µM | 26.8 µM | 62.6 µM |  |
| COc1ccc(-c2cc(C(=O)/C=C/c3ccccc3)nc3cc(-c4ccccc4)nn23)cc1OC | 23.3 µM | 18.6 µM | 15.6 µM | 64.1 µM |  |
| COc1ccc(C(=O)/C=C/c2cc(-c3ccc(OC)c(OC)c3)n3nc(-c4ccccc4)cc3n2)cc1OC | 2.6 µM | 3.9 µM | 7.2 µM | 32.5 µM | Activity [5]: 29.5%; Activity [6]: Non-Toxic; Activity [7]: Active; Activity [8]: Active; Activity [9]: Active; Activity [10]: Active; Activity [11]: Active; Activity [12]: Non-Toxic; Activity [13]: Non-Toxic; Activity [14]: Non-Toxic; Activity [15]: Non-Toxic; Activity [16]: Active |
| COc1ccc(/C=C/C(=O)c2cc(-c3ccc(OC)c(OC)c3)n3nc(-c4ccccc4)cc3n2)cc1 | 22 µM | 19.3 µM | 14.9 µM | 50.7 µM |  |
| COc1ccc(-c2cc(C(=O)/C=C/c3ccc(Cl)cc3)nc3cc(-c4ccccc4)nn23)cc1OC | 23.7 µM | 22 µM | 22.4 µM | 39.1 µM |  |
| COc1ccc(-c2cc(/C=C/C(=O)c3ccccc3)nc3cc(-c4ccccc4)nn23)cc1OC | 11.8 µM | 10.7 µM | 10 µM | 51.2 µM |  |
| COc1ccc(-c2cc(/C=C/C(=O)c3cc(OC)c(OC)c(OC)c3)nc3cc(-c4ccccc4)nn23)cc1OC | 4.7 µM | 7.2 µM | 8.3 µM | 35 µM | Activity [5]: 33.11%; Activity [6]: Non-Toxic; Activity [7]: Active; Activity [8]: Active; Activity [9]: Active; Activity [10]: Active; Activity [11]: Active; Activity [12]: Non-Toxic; Activity [13]: Non-Toxic; Activity [14]: Non-Toxic; Activity [15]: Non-Toxic; Activity [16]: Active |
| COc1cc(/C=C/C(=O)c2cc(-c3cc(OC)c(OC)c(OC)c3)n3nc(-c4ccccc4)cc3n2)cc(OC)c1OC | 18.4 µM | 25.9 µM | 17.9 µM | 41 µM |  |
| COc1cc(-c2cc(C(=O)/C=C/c3ccc(Cl)cc3)nc3cc(-c4ccccc4)nn23)cc(OC)c1OC | 21.6 µM | 23.8 µM | 19.5 µM | 53.9 µM |  |
| COc1cc(-c2cc(C(=O)/C=C/c3ccccc3)nc3cc(-c4ccccc4)nn23)cc(OC)c1OC | 19.2 µM | 18 µM | 16.3 µM | 44.8 µM |  |
| COc1ccc(C(=O)/C=C/c2cc(-c3cc(OC)c(OC)c(OC)c3)n3nc(-c4ccccc4)cc3n2)cc1OC | 18.3 µM | 17.8 µM | 29.9 µM | 81.7 µM |  |
| COc1cc(-c2cc(/C=C/C(=O)c3ccc(C)cc3)nc3cc(-c4ccccc4)nn23)cc(OC)c1OC | 23.9 µM | 19.4 µM | 27.1 µM | 50.4 µM |  |
| COc1ccc(/C=C/C(=O)c2cc(-c3cc(OC)c(OC)c(OC)c3)n3nc(-c4ccccc4)cc3n2)cc1 | 16.5 µM | 21.2 µM | 16.9 µM | 46.6 µM |  |
| C#Cc1cccc(Nc2ncnc3cc(OCCOC)c(OCCOC)cc23)c1 [ERLOTINIB] | 14.7 µM | 10.4 µM | 18.4 µM | 30.3 µM | Activity [5]: 24.5%; Activity [6]: Non-Toxic; Activity [7]: inactive |
| COc1ccc(-c2cc(/C=C/C(=O)c3ccc(OC)c(OC)c3)nc3cc(-c4ccccc4)nn23)cc1 | 8.7 µM | 7.4 µM | 16.4 µM | 48.5 µM |  |
| COc1ccc(-c2cc(/C=C/C(=O)c3ccc(Cl)cc3)nc3cc(-c4ccccc4)nn23)cc1OC | 17.1 µM | 15.4 µM | 21.3 µM | 44.1 µM |  |
| COc1cc(-c2cc(/C=C/C(=O)c3ccc(Cl)cc3)nc3cc(-c4ccccc4)nn23)cc(OC)c1OC | 32.5 µM | 15.5 µM | 29.3 µM | ≥ 100 µM |  |
| COc1ccc(-c2cc(C(=O)/C=C/c3cc(OC)c(OC)c(OC)c3)nc3cc(-c4ccccc4)nn23)cc1OC | 16.7 µM | 15.4 µM | 14.7 µM | 46.8 µM |  |
| COc1ccc(-c2cc(/C=C/C(=O)c3ccccc3)nc3cc(-c4ccccc4)nn23)cc1 | 9.9 µM | 8.6 µM | 13.7 µM | 53.2 µM |  |
| COc1cc(-c2cc(C(=O)/C=C/c3ccc(C)cc3)nc3cc(-c4ccccc4)nn23)cc(OC)c1OC | 18.6 µM | 20 µM | 21.9 µM | 56.1 µM |  |
| COc1ccc(C(=O)/C=C/c2cc(-c3ccc(OC)c(OC)c3)n3nc(-c4ccccc4)cc3n2)cc1 | 13.9 µM | 11.9 µM | 14.6 µM | 40 µM |  |
| COc1ccc(-c2cc(C(=O)/C=C/c3ccc(C)cc3)nc3cc(-c4ccccc4)nn23)cc1OC | 22.6 µM | 22.2 µM | 19.5 µM | 57.4 µM |  |
| COc1cc(C(=O)/C=C/c2cc(-c3cc(OC)c(OC)c(OC)c3)n3nc(-c4ccccc4)cc3n2)cc(OC)c1OC | 24.3 µM | 20.5 µM | 34.9 µM | ≥ 100 µM |  |
| COc1ccc(/C=C/C(=O)c2cc(-c3cc(OC)c(OC)c(OC)c3)n3nc(-c4ccccc4)cc3n2)cc1OC | 14.2 µM | 20.5 µM | 15.3 µM | 41 µM |  |
| COc1ccc(C(=O)/C=C/c2cc(-c3cc(OC)c(OC)c(OC)c3)n3nc(-c4ccccc4)cc3n2)cc1 | 13.2 µM | 14.6 µM | 25.2 µM | 79.8 µM |  |
| COc1ccc(-c2cc(/C=C/C(=O)c3ccc(C)c(C)c3)nc3cc(-c4ccccc4)nn23)cc1OC | 11.5 µM | 9.3 µM | 12.1 µM | 46.2 µM |  |
| COc1cc(-c2cc(/C=C/C(=O)c3ccccc3)nc3cc(-c4ccccc4)nn23)cc(OC)c1OC | 15.8 µM | 18.2 µM | 34.3 µM | ≥ 100 µM |  |
